According to publication PMC5741288 (Pain Reports, 2016):
Marks after values point to notes of the source that are not given here.

Assay: Treatment-emergent adverse events, tolerability
Type: in vivo, healthy men
Outline: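 Healthy men received single oral tablet doses (part 1: 1–225 mg; part 2: 10, 50 mg) or placebo under double-blind randomisation. Treatment-emergent adverse events were recorded along with clinical laboratory tests, ECG, oral temperature, vital signs and physical examinations, through follow-up.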

CC(C)(O)c1ccccc1-c1ccc2[nH]c(/C=C/c3ccc(C(F)(F)F)cc3)nc2c1 [JNJ-39439335, trans-2-(2-{2-[2-(4-Trifluoromethyl-phenyl)-vinyl]-1H-benzimidazol-5-yl}-phenyl)-propan-2-ol]
TEAE Burning sensation (part 1, 30 mg (N = 5)): 0 n (%) | TEAE Chills (part 1, 30 mg (N = 5)): 0 n (%) | TEAE Dizziness (part 1, 30 mg (N = 5)): 1 (20) n (%) | TEAE Dizziness postural (part 1, 30 mg (N = 5)): 0 n (%) | TEAE Dysgeusia (part 1, 30 mg (N = 5)): 1 (20) n (%) | TEAE Fatigue (part 1, 30 mg (N = 5)): 0 n (%) | TEAE Feeling cold (part 1, 30 mg (N = 5)): 5 (100) n (%) | TEAE Feeling hot (part 1, 30 mg (N = 5)): 4 (80) n (%) | TEAE Headache (part 1, 30 mg (N = 5)): 0 n (%) | TEAE Hematoma (part 1, 30 mg (N = 5)): 0 n (%) | TEAE Hyperhidrosis (part 1, 30 mg (N = 5)): 0 n (%) | TEAE Hypoesthesia (part 1, 30 mg (N = 5)): 0 n (%) | TEAE Hypogeusia (part 1, 30 mg (N = 5)): 0 n (%) | TEAE Nausea (part 1, 30 mg (N = 5)): 0 n (%) | TEAE Orthostatic hypotension (part 1, 30 mg (N = 5)): 1 (20) n (%) | TEAE Paresthesia (part 1, 30 mg (N = 5)): 0 n (%) | TEAE Pruritus (part 1, 30 mg (N = 5)): 0 n (%) | TEAE Pyrexia (part 1, 30 mg (N = 5)): 3 (60) n (%) | TEAE Rhinitis (part 1, 30 mg (N = 5)): 0 n (%) | TEAE Thermal burn (part 1, 30 mg (N = 5)): 1 (20) n (%) | TEAE Thermohypoesthesia (part 1, 30 mg (N = 5)): 3 (60) n (%) | Total no. participants with AEs (part 1, 30 mg (N = 5)): 5 (100) n (%) | TEAE Agusia (part 1, 60 mg (N = 6)): 0 n (%) | TEAE Back pain (part 1, 60 mg (N = 6)): 0 n (%) | TEAE Burning sensation (part 1, 60 mg (N = 6)): 0 n (%) | TEAE Chills (part 1, 60 mg (N = 6)): 0 n (%) | TEAE Dizziness (part 1, 60 mg (N = 6)): 0 n (%) | TEAE Dizziness postural (part 1, 60 mg (N = 6)): 0 n (%) | TEAE Dysgeusia (part 1, 60 mg (N = 6)): 1 (17) n (%) | TEAE Fatigue (part 1, 60 mg (N = 6)): 0 n (%) | TEAE Feeling cold (part 1, 60 mg (N = 6)): 4 (67) n (%) | TEAE Feeling hot (part 1, 60 mg (N = 6)): 1 (17) n (%) | TEAE Headache (part 1, 60 mg (N = 6)): 0 n (%) | TEAE Hematoma (part 1, 60 mg (N = 6)): 0 n (%) | TEAE Hyperhidrosis (part 1, 60 mg (N = 6)): 0 n (%) | TEAE Hypoesthesia (part 1, 60 mg (N = 6)): 1 (17) n (%) | TEAE Hypogeusia (part 1, 60 mg (N = 6)): 0 n (%) | TEAE Nausea (part 1, 60 mg (N = 6)): 1 (17) n (%) | TEAE Paresthesia (part 1, 60 mg (N = 6)): 0 n (%) | TEAE Pruritus (part 1, 60 mg (N = 6)): 0 n (%) | TEAE Pyrexia (part 1, 60 mg (N = 6)): 4 (67) n (%) | TEAE Rhinitis (part 1, 60 mg (N = 6)): 0 n (%) | TEAE Thermal burn (part 1, 60 mg (N = 6)): 0 n (%) | TEAE Thermohypoesthesia (part 1, 60 mg (N = 6)): 1 (17) n (%) | Total no. participants with AEs (part 1, 60 mg (N = 6)): 6 (100) n (%) | TEAE Agusia (part 1, 120 mg (N = 6)): 0 n (%) | TEAE Back pain (part 1, 120 mg (N = 6)): 0 n (%) | TEAE Burning sensation (part 1, 120 mg (N = 6)): 0 n (%) | TEAE Chills (part 1, 120 mg (N = 6)): 1 (17) n (%) | TEAE Dizziness (part 1, 120 mg (N = 6)): 1 (17) n (%) | TEAE Dizziness postural (part 1, 120 mg (N = 6)): 1 (17) n (%) | TEAE Dysgeusia (part 1, 120 mg (N = 6)): 0 n (%) | TEAE Fatigue (part 1, 120 mg (N = 6)): 1 (17) n (%) | TEAE Feeling cold (part 1, 120 mg (N = 6)): 1 (17) n (%) | TEAE Feeling hot (part 1, 120 mg (N = 6)): 1 (17) n (%) | TEAE Headache (part 1, 120 mg (N = 6)): 1 (17) n (%) | TEAE Hematoma (part 1, 120 mg (N = 6)): 1 (17) n (%) | TEAE Hyperhidrosis (part 1, 120 mg (N = 6)): 0 n (%) | TEAE Hypoesthesia (part 1, 120 mg (N = 6)): 1 (17) n (%) | TEAE Hypogeusia (part 1, 120 mg (N = 6)): 0 n (%) | TEAE Nausea (part 1, 120 mg (N = 6)): 1 (17) n (%) | TEAE Orthostatic hypotension (part 1, 120 mg (N = 6)): 0^a n (%) | TEAE Paresthesia (part 1, 120 mg (N = 6)): 0 n (%) | TEAE Pruritus (part 1, 120 mg (N = 6)): 1 (17) n (%) | TEAE Pyrexia (part 1, 120 mg (N = 6)): 4 (67) n (%) | TEAE Rhinitis (part 1, 120 mg (N = 6)): 0 n (%) | TEAE Thermal burn (part 1, 120 mg (N = 6)): 0 n (%) | TEAE Thermohypoesthesia (part 1, 120 mg (N = 6)): 4 (67) n (%) | Total no. participants with AEs (part 1, 120 mg (N = 6)): 6 (100) n (%) | TEAE Agusia (part 1, 225 mg (N = 6)): 2 (33) n (%) | TEAE Back pain (part 1, 225 mg (N = 6)): 0 n (%) | TEAE Burning sensation (part 1, 225 mg (N = 6)): 5 (83) n (%) | TEAE Chills (part 1, 225 mg (N = 6)): 1 (17) n (%) | TEAE Dizziness (part 1, 225 mg (N = 6)): 1 (17) n (%) | TEAE Dizziness postural (part 1, 225 mg (N = 6)): 0 n (%) | TEAE Dysgeusia (part 1, 225 mg (N = 6)): 0 n (%) | TEAE Fatigue (part 1, 225 mg (N = 6)): 0 n (%) | TEAE Feeling cold (part 1, 225 mg (N = 6)): 2 (33) n (%) | TEAE Feeling hot (part 1, 225 mg (N = 6)): 5 (83) n (%) | TEAE Headache (part 1, 225 mg (N = 6)): 2 (33) n (%) | TEAE Hematoma (part 1, 225 mg (N = 6)): 0 n (%) | TEAE Hyperhidrosis (part 1, 225 mg (N = 6)): 1 (17) n (%) | TEAE Hypoesthesia (part 1, 225 mg (N = 6)): 0 n (%) | TEAE Hypogeusia (part 1, 225 mg (N = 6)): 0 n (%) | TEAE Nausea (part 1, 225 mg (N = 6)): 0 n (%) | TEAE Orthostatic hypotension (part 1, 225 mg (N = 6)): 1 (17) n (%) | TEAE Paresthesia (part 1, 225 mg (N = 6)): 3 (50) n (%) | TEAE Pruritus (part 1, 225 mg (N = 6)): 1 (17) n (%) | TEAE Pyrexia (part 1, 225 mg (N = 6)): 3 (50) n (%) | TEAE Rhinitis (part 1, 225 mg (N = 6)): 0 n (%) | TEAE Thermal burn (part 1, 225 mg (N = 6)): 3 (50) n (%) | TEAE Thermohypoesthesia (part 1, 225 mg (N = 6)): 5 (83) n (%) | Total no. participants with AEs (part 1, 225 mg (N = 6)): 6 (100) n (%) | Participants with burning feeling (not physical burn) (part 1, 225-mg dose group): 5 participants | Participants reporting at least 1 TEAE (part 1, of 59 participants receiving JNJ-39439335): 50 (85%) n (%) | Participants with minor or first-degree burns (part 1, of the 89 participants who received JNJ-39439335 or placebo): 4 participants | Thermohypoesthesia, participants (part 1, participants receiving JNJ-39439335): 23 (39%) n (%) | Thermohypoesthesia, participants (part 2): 70% | TEAE Disturbance in attention (part 2, 10 mg (N = 19)): 1 (5) n (%) | TEAE Dizziness (part 2, 10 mg (N = 19)): 0 n (%) | TEAE Dizziness postural (part 2, 10 mg (N = 19)): 0 n (%) | TEAE Dysgeusia (part 2, 10 mg (N = 19)): 4 (21) n (%) | TEAE Feeling cold (part 2, 10 mg (N = 19)): 9 (47) n (%) | TEAE Feeling hot (part 2, 10 mg (N = 19)): 6 (32) n (%) | TEAE Headache (part 2, 10 mg (N = 19)): 3 (16) n (%) | TEAE Hyperhidrosis (part 2, 10 mg (N = 19)): 2 (11) n (%) | TEAE Oropharyngeal pain (part 2, 10 mg (N = 19)): 1 (5) n (%) | TEAE Paresthesia (part 2, 10 mg (N = 19)): 7 (37) n (%) | TEAE Pyrexia (part 2, 10 mg (N = 19)): 8 (42) n (%) | TEAE Thermal burn (part 2, 10 mg (N = 19)): 0 n (%) | TEAE Thermohypoesthesia (part 2, 10 mg (N = 19)): 9 (47) n (%) | Total no. participants with AEs (part 2, 10 mg (N = 19)): 17 (89) n (%) | TEAE Disturbance in attention (part 2, 50 mg (N = 20)): 2 (10) n (%) | TEAE Dizziness (part 2, 50 mg (N = 20)): 2 (10) n (%) | TEAE Dizziness postural (part 2, 50 mg (N = 20)): 1 (5) n (%) | TEAE Dysgeusia (part 2, 50 mg (N = 20)): 5 (25) n (%) | TEAE Feeling cold (part 2, 50 mg (N = 20)): 9 (45) n (%) | TEAE Feeling hot (part 2, 50 mg (N = 20)): 8 (40) n (%) | TEAE Headache (part 2, 50 mg (N = 20)): 3 (15) n (%) | TEAE Hyperhidrosis (part 2, 50 mg (N = 20)): 2 (10) n (%) | TEAE Oropharyngeal pain (part 2, 50 mg (N = 20)): 1 (5) n (%) | TEAE Paresthesia (part 2, 50 mg (N = 20)): 9 (45) n (%) | TEAE Pyrexia (part 2, 50 mg (N = 20)): 11 (55) n (%) | TEAE Thermal burn (part 2, 50 mg (N = 20)): 2 (10) n (%) | TEAE Thermohypoesthesia (part 2, 50 mg (N = 20)): 12 (60) n (%) | Total no. participants with AEs (part 2, 50 mg (N = 20)): 19 (95) n (%) | Participants with minor burns of the mouth (part 2, 50-mg dose): 2 participants | TEAE Disturbance in attention (part 2, Total (N = 20)): 2 (10) n (%) | TEAE Dizziness (part 2, Total (N = 20)): 2 (10) n (%) | TEAE Dizziness postural (part 2, Total (N = 20)): 2 (10) n (%) | TEAE Dysgeusia (part 2, Total (N = 20)): 7 (35) n (%) | TEAE Feeling cold (part 2, Total (N = 20)): 13 (65) n (%) | TEAE Feeling hot (part 2, Total (N = 20)): 11 (55) n (%) | TEAE Headache (part 2, Total (N = 20)): 5 (25) n (%) | TEAE Hyperhidrosis (part 2, Total (N = 20)): 4 (20) n (%) | TEAE Oropharyngeal pain (part 2, Total (N = 20)): 2 (10) n (%) | TEAE Paresthesia (part 2, Total (N = 20)): 11 (55) n (%) | TEAE Pyrexia (part 2, Total (N = 20)): 12 (60) n (%) | TEAE Thermal burn (part 2, Total (N = 20)): 2 (10) n (%) | TEAE Thermohypoesthesia (part 2, Total (N = 20)): 14 (70) n (%) | Total no. participants with AEs (part 2, Total (N = 20)): 20 (100) n (%) | Severe adverse events / withdrawals because of an adverse event (parts 1 and 2): no severe adverse events reported | Tolerability (single oral doses up to 225 mg): well tolerated
